What is called IC50 is the midpoint of a concentration-inhibition curve. One may read the inhibition as the drop in the measured response relative to a control, in per cent.

Each structure is given as a SMILES string. Active and inactive are the calls of the source. The calls are words filed in the database; no cut-off is given here.

The values that follow come from ChEMBL document CHEMBL1641417, “Cytotoxicity and topoisomerase I/II inhibition of glycosylated 2-phenyl-indoles, 2-phenyl-benzo[b]thiophenes and 2-phenyl-benzo[b]furans” (Bioorg Med Chem, 2011).

The test system of assay [1] is MCF7. The assay can be described thus: Cytotoxicity against human MCF7 cells after 72 hrs by MTS assay. The conditions noted are these: MCF7, 72 h. In general terms: Tetrazolium dyes change colour on reduction, which living cells bring about.
The test system of another assay is Vero. The assay can be described thus: Cytotoxicity against african green monkey Vero cells after 3 days by MTS assay. It is filed as cell-based. The conditions noted are these: Chlorocebus sabaeus, 72 h. The essentials: (§1)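 Non-tumour cells were CRL-7761 human skin, Vero monkey kidney (DMEM high glucose, 5% FBS, 10 mM HEPES) and NIH/3T3 mouse (DMEM, 10% calf serum). Cells were seeded, left 24 h, then switched to serum-free DMEM-F12 with albumin, transferrin and insulin, with or without compound. Exposure was 3 days at 37 °C.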

Assay [2] addresses DNA topoisomerase 2-alpha (Homo sapiens) (UniProt P11388). The assay can be described thus: Inhibition of human recombinant DNA topoisomerase 2alpha-mediated DNA cleavage assessed as decrease in relaxation of supercoiled plasmid substrate DNA at 20 uM after 30 mins by agarose gel electrophoresis.
The subject of assay [3] is HT-29. The assay can be described thus: Cytotoxicity against human HT-29 cells assessed as cell viability at 25 uM after 72 hrs by MTS assay. The following applies: HT-29, 72 h.
Assay [4] deals with HepG2. The assay can be described thus: Cytotoxicity against human HepG2 cells assessed as cell viability at 16 uM after 72 hrs by MTS assay. The conditions noted are these: HepG2, 72 h, read-out: Activity.
Assay [5] relates to HT-29. The assay can be described thus: Cytotoxicity against human HT-29 cells after 72 hrs by MTS assay. The following applies: HT-29, 72 h.
Assay [6] deals with HT-29. The assay can be described thus: Cytotoxicity against human HT-29 cells assessed as cell viability at 20 uM after 24 hrs by MTS assay. It counts as functional. The following applies: HT-29, 24 h, read-out: Activity.
Assay [7] can be described thus: Cytotoxicity against human CRL7761 cells after 3 days by MTS assay. It is filed as cell-based. The conditions noted are these: 72 h. The method in brief:
as §1

Assay [8] addresses T1, DNA topoisomerase 1 (Homo sapiens) (UniProt P11387).
T1 sequence (whole entry): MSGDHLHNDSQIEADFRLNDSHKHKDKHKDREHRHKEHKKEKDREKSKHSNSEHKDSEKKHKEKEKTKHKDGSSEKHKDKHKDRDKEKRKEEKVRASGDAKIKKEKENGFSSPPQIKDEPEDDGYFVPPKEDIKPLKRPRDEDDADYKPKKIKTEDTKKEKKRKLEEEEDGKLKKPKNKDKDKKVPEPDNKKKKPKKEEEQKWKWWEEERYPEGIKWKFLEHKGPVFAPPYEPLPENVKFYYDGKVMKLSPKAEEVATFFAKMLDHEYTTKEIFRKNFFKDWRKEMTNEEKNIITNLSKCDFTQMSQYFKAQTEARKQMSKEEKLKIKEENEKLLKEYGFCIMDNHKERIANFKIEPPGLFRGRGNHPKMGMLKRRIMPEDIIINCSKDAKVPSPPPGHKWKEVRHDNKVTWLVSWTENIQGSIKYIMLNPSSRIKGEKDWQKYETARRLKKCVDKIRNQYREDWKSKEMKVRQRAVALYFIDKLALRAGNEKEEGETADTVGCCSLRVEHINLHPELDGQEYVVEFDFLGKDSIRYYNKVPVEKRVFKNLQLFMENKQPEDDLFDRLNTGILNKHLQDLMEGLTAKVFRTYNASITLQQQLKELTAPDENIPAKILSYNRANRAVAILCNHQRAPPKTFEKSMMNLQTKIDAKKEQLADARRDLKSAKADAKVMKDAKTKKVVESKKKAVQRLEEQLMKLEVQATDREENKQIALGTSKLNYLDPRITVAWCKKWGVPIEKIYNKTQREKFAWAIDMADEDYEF
The assay can be described thus: Inhibition of human recombinant DNA topoisomerase 1-mediated DNA cleavage assessed as decrease in relaxation of supercoiled plasmid substrate DNA at 5 uM after 30 mins by agarose gel electrophoresis.

For assay [9], the system named is MCF7. The assay can be described thus: Cytotoxicity against human MCF7 cells assessed as cell viability at 20 uM after 72 hrs by MTS assay. The conditions noted are these: MCF7, 72 h, read-out: Activity.
The subject of assay [10] is HepG2. The assay can be described thus: Cytotoxicity against human HepG2 cells after 72 hrs by MTS assay. The following applies: HepG2, 72 h.
The test system of assay [11] is HepG2. The assay can be described thus: Cytotoxicity against human HepG2 cells assessed as cell viability at 25 uM after 72 hrs by MTS assay. The conditions noted are these: HepG2, 72 h.
The nature of assay [12]: Cytotoxicity against mouse NIH/3T3 cells after 3 days by MTS assay. It is filed as cell-based. The conditions noted are these: NIH3T3, 72 h. The method in brief:
as §1

Assay [13] concerns HepG2. The assay can be described thus: Cytotoxicity against human HepG2 cells assessed as cell viability at 25 uM after 24 hrs by MTS assay. It counts as functional. The following applies: HepG2, 24 h, read-out: Activity.
In assay [14] the target is DNA topoisomerase 2-alpha (Homo sapiens) (UniProt P11388). The assay can be described thus: Induction of poisoning activity in human recombinant DNA topoisomerase 2alpha assessed as enhancement of in relaxation of supercoiled plasmid substrate DNA at 100 uM after 30 mins by agarose gel electrophoresis. The method in brief:
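For topo IIα cleavage, 0.25 µg supercoiled pRYG was incubated with 4 units of human topoisomerase IIα (p170) in Tris buffer with 2 mM ATP and 10 mM MgCl2 for 30 min at 37 °C. Workup was SDS stop, proteinase K, extraction and agarose electrophoresis. Poisoning was judged by appearance of a linear DNA band.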

For assay [15] the target is unchanged. The assay can be described thus: Inhibition of human recombinant DNA topoisomerase 2alpha-mediated DNA cleavage assessed as decrease in relaxation of supercoiled plasmid substrate DNA at 100 uM after 30 mins by agarose gel electrophoresis.
In the next assay the test system is Nucleic Acid. The assay can be described thus: Binding affinity to DNA by ethidium bromide staining-based FID assay. More on the design: concentration or dose not given beside the values.
The target in assay [16] is T1, DNA topoisomerase 1 (Homo sapiens). The assay can be described thus: Inhibition of human recombinant DNA topoisomerase 1-mediated DNA cleavage assessed as decrease in relaxation of supercoiled plasmid substrate DNA at 40 uM after 30 mins by agarose gel electrophoresis.
Assay [17] relates to HT-29. The assay can be described thus: Cytotoxicity against human HT-29 cells at 25 uM after 72 hrs by MTS assay.
For assay [18], the target named is T1, DNA topoisomerase 1 (Homo sapiens). The assay can be described thus: Induction of poisoning activity in human recombinant DNA topoisomerase 1 assessed as enhancement of in relaxation of supercoiled plasmid substrate DNA at 75 to 100 uM after 30 mins by agarose gel electrophoresis. The essentials: (§2)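 In the topo I cleavage (poison) assay, the relaxation format was used with 6 units of enzyme for 30 min at 37 °C. Reactions were stopped with SDS, digested with proteinase K and CIA-extracted. DNA was run on 1% agarose with and without ethidium bromide. Poisoning was scored by the presence of the nicked open-circular band, referenced to camptothecin.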

Assay [19] has the same target. The assay can be described thus: Induction of poisoning activity in human recombinant DNA topoisomerase 1 assessed as enhancement of in relaxation of supercoiled plasmid substrate DNA at 25 to 50 uM after 30 mins by agarose gel electrophoresis. The method in brief: as §2
Assay [20] relates to MCF7. The assay can be described thus: Cytotoxicity against human MCF7 cells assessed as cell viability at 25 uM after 72 hrs by MTS assay. The conditions noted are these: MCF7, 72 h.
Assay [21] deals with T1, DNA topoisomerase 1 (Homo sapiens). The assay can be described thus: Induction of poisoning activity in human recombinant DNA topoisomerase 1 assessed as enhancement of in relaxation of supercoiled plasmid substrate DNA at 100 uM after 30 mins by agarose gel electrophoresis. The essentials:
as §2

The target is the same in assay [22]. The assay can be described thus: Inhibition of human recombinant DNA topoisomerase 1-mediated DNA cleavage assessed as decrease in relaxation of supercoiled plasmid substrate DNA at 100 uM after 30 mins by agarose gel electrophoresis.
In assay [23] the test system is HepG2. The assay can be described thus: Cytotoxicity against human HepG2 cells at 25 uM after 72 hrs by MTS assay.
For assay [24], the system named is MCF7. The assay can be described thus: Cytotoxicity against human MCF7 cells at 25 uM after 72 hrs by MTS assay.
Assay [25] concerns the target DNA topoisomerase 2-alpha (Homo sapiens) (UniProt P11388). The assay can be described thus: Inhibition of human recombinant DNA topoisomerase 2alpha-mediated DNA cleavage assessed as decrease in relaxation of supercoiled plasmid substrate DNA at 40 uM after 30 mins by agarose gel electrophoresis.

Sequence of DNA topoisomerase 2-alpha (Homo sapiens) (P11388 whole entry): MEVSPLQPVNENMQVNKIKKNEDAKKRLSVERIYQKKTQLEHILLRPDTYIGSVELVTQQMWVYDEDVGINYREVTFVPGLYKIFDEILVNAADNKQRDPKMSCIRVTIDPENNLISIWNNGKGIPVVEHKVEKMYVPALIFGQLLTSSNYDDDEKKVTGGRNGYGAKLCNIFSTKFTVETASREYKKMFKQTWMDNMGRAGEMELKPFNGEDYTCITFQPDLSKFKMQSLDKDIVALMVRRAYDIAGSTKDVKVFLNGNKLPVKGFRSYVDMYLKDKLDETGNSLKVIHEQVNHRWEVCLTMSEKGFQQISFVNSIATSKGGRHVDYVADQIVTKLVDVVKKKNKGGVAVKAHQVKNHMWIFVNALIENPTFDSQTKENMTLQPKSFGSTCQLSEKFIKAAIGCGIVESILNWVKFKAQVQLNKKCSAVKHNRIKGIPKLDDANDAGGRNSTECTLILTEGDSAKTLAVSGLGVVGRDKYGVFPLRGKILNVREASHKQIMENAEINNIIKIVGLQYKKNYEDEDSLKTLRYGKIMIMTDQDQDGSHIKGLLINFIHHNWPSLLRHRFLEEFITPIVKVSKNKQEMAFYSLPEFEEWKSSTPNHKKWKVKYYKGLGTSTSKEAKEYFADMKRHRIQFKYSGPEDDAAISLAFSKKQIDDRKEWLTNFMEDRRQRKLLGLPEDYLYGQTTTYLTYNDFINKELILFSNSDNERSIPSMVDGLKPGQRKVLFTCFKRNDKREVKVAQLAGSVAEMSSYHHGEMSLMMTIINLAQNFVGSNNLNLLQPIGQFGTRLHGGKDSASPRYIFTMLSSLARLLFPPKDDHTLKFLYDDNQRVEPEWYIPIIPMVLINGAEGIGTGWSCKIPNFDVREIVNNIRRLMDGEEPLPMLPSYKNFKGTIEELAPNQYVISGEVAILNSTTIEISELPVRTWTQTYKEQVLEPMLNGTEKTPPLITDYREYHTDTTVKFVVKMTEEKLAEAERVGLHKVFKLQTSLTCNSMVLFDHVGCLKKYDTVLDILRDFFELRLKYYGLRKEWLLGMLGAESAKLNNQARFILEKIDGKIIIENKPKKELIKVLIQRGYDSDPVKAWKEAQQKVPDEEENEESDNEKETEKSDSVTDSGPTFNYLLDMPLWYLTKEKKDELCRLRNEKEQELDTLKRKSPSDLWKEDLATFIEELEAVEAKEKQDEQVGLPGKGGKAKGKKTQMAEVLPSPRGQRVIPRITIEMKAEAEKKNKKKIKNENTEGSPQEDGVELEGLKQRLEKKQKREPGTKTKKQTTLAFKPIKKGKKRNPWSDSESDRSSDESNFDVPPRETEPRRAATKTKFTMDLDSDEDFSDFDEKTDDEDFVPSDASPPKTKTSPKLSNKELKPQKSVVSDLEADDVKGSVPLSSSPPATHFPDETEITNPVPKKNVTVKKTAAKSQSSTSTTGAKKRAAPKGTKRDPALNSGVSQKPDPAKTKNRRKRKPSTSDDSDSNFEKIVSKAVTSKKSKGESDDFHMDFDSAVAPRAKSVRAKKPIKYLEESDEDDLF

For the compound `COc1cccc2c1C(=O)c1c(O)c3c(c(O)c1C2=O)C[C@@](O)(C(C)=O)C[C@@H]3O[C@H]1C[C@H](N)[C@H](O)[C@H](C)O1` [DAUNORUBICIN], the 50% inhibitory concentration (IC50) amounted to 5.5 µM in the assay with MCF7 [1]; 2.5 µM with Vero; 0.4 µM in the assay with HT-29 [5]; 10.5 µM in assay [7]; 0.7 µM in the assay with HepG2 [10]; 1.8 µM in [12]. Also, the inhibition result in assay [2] was “inactive”. In addition, the values for the viability at 25 µM with HT-29 [3] and with HepG2 [11] were 11% and 2%, respectively. Also, the viability at 16 µM in the assay with HepG2 [4] was 2%. Besides, the viability at 20 µM came out at 11% in the assay with HT-29 [6] and 2% in the assay on MCF7 [9]. The inhibition result in [8] was “Active”.
On to `COc1cccc2c1C(=O)c1c(O)c3c(c(O)c1C2=O)C[C@@](O)(C(=O)CO)C[C@@H]3O[C@H]1C[C@H](N)[C@H](O)[C@H](C)O1` [DOXORUBICIN], for which the IC50 with MCF7 [1] is 16.8 µM; in the assay with Vero it was 10.4 µM; in the assay with HT-29 [5], 0.6 µM; in [7], over 25 µM; with HepG2 [10], 1 µM; in assay [12], 3.5 µM. For the same compound, the inhibition result in assay [2] was “inactive”. Further, the figures for the viability at 25 µM with HepG2 [13] and with HT-29 [3] were 8% and 43%, respectively. Also, the viability at 16 µM in the assay with HepG2 [4] came to 8%. Besides, the values for the viability at 20 µM in the assay with HT-29 [6] and with MCF7 [9] were 43% and 47%, respectively. Also, in [14], the outcome was inactive. In assay [8], the inhibition entry was “Active”.
Regarding `Cc1ccc(S(=O)(=O)n2c(-c3ccccc3)c(C#CCO[C@H]3C[C@H](N)[C@H](O)[C@H](C)O3)c3ccccc32)cc1`, the 50% inhibitory concentration (IC50) was 4.8 µM in the assay on MCF7 [1]; 10.2 µM in the assay on Vero; 6.3 µM in the assay on HT-29 [5]; 16.5 µM in assay [7]; 5.9 µM with HepG2 [10]; 5 µM in assay [12]. Moreover, the inhibition in assay [15] is 101%; in assay [22], 80.1%. Also, the Activity in the assay with Nucleic Acid is 47.9%; in the assay with HT-29 [17] it was 100%; with HepG2 [23] it was 100%; in the assay with MCF7 [24], 100%. For the same compound, the inhibition result in assay [16] and in [2] was “inactive” throughout. Besides, the viability at 25 µM in the assay on HepG2 [13], in the assay with HT-29 [3] and in the assay on MCF7 [20] was under 1% each time. Also, the result in assay [18], in assay [14], in assay [19] and in assay [21] was inactive. Further, the inhibition result in [25] was “Active”.
